Experimental data reported in ChEMBL document CHEMBL1154157, “Synthesis, structure and structure-activity relationship analysis of 3-tert-butoxycarbonyl-2-arylthiazolidine-4-carboxylic acid derivatives as potential antibacterial agents” (Eur J Med Chem, 2009).
In brackets after ≈: the same amount, converted by molar mass.

Tests used:
Assay type in all cases: functional, organism-based
Staphylococcus aureus = assay: Antibacterial activity against Staphylococcus aureus ATCC 6538 after 24 hrs by MTT method; details: ATCC 6538, 24 h
How it was run: (§1)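 Broth assay in Mueller-Hinton liquid medium. Compounds dissolved in DMSO (stock 50 μg/mL) and serially diluted into the medium. Inoculum approx. 10^5 cfu/mL, incubated 37 °C for 24 h. Afterwards MTT (2 mg/mL in 0.01 mol/L PBS, pH 7.4) added, 4-5 h at room temperature. Dye extracted with isopropanol containing 5% 1 mol/L HCl for 12 h, OD read at 570 nm. IC50 derived colorimetrically.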

Bacillus subtilis = assay: Antibacterial activity against Bacillus subtilis ATCC 6633 after 24 hrs by MTT method; details: ATCC 6633, 24 h; how it was run: as §1
Pseudomonas aeruginosa = assay: Antibacterial activity against Pseudomonas aeruginosa ATCC 13525 after 24 hrs by MTT method; details: ATCC 13525, 24 h; how it was run: as §1
Escherichia coli = assay: Antibacterial activity against Escherichia coli ATCC 35218 after 24 hrs by MTT method; details: ATCC 35218, 24 h; how it was run: as §1

Compound	IC50 (Staphylococcus aureus)	IC50 (Bacillus subtilis)	IC50 (Pseudomonas aeruginosa)	IC50 (Escherichia coli)
CC(C)(C)OC(=O)N1C(c2cc(Cl)ccc2O)SC[C@H]1C(=O)O (mixture of isomers)	1.56 µg/mL	1.56 µg/mL	0.39 µg/mL	1.56 µg/mL
CC(C)(C)c1cc(C2N[C@H](C(=O)O)CS2)cc(C(C)(C)C)c1O (mixture of isomers)	12.5 µg/mL	25 µg/mL	25 µg/mL	25 µg/mL
O=C(O)[C@@H]1CSC(c2cc(Cl)ccc2O)N1 (mixture of isomers)	6.25 µg/mL	12.5 µg/mL	3.12 µg/mL	12.5 µg/mL
O=C(O)[C@@H]1CSC(c2ccccc2)N1 (mixture of isomers)	12.5 µg/mL	3.12 µg/mL	> 50 µg/mL	25 µg/mL
CC(C)(C)OC(=O)N1C(c2cc(Br)ccc2O)SC[C@H]1C(=O)O (mixture of isomers)	1.56 µg/mL	1.56 µg/mL	0.78 µg/mL	1.56 µg/mL
O=C(O)[C@@H]1CSC(c2cc(Br)ccc2O)N1 (mixture of isomers)	12.5 µg/mL	12.5 µg/mL	6.25 µg/mL	25 µg/mL
O=C(O)[C@@H]1CSC(c2ccc(O)cc2)N1 (mixture of isomers)	> 50 µg/mL	25 µg/mL	25 µg/mL	> 50 µg/mL
CC(C)(C)OC(=O)N1C(c2cc(Br)cc(Br)c2O)SC[C@H]1C(=O)O (mixture of isomers)	1.56 µg/mL	3.12 µg/mL	0.39 µg/mL	0.78 µg/mL
CC(C)(C)OC(=O)N1C(c2cc(C(C)(C)C)c(O)c(C(C)(C)C)c2)SC[C@H]1C(=O)O (mixture of isomers)	1.56 µg/mL	0.39 µg/mL	0.39 µg/mL	0.69 µg/mL
O=C(O)[C@@H]1CSC(c2cc(F)ccc2O)N1 (mixture of isomers)	6.25 µg/mL	3.12 µg/mL	1.56 µg/mL	12.5 µg/mL
CC(C)(C)OC(=O)N1C(c2ccc(Br)cc2)SC[C@H]1C(=O)O (mixture of isomers)	3.12 µg/mL	3.12 µg/mL	0.39 µg/mL	0.39 µg/mL
CC(C)(C)OC(=O)N1C(c2ccccc2)SC[C@H]1C(=O)O (mixture of isomers)	0.78 µg/mL	3.12 µg/mL	0.78 µg/mL	0.39 µg/mL
O=C(O)[C@@H]1CSC(c2cc(Br)cc(Br)c2O)N1 (mixture of isomers)	> 50 µg/mL	12.5 µg/mL	25 µg/mL	12.5 µg/mL
COc1ccc(C2SC[C@@H](C(=O)O)N2C(=O)OC(C)(C)C)cc1 (mixture of isomers)	1.56 µg/mL	3.12 µg/mL	0.39 µg/mL	0.78 µg/mL
CC(C)(C)OC(=O)N1C(c2ccc(O)cc2)SC[C@H]1C(=O)O (mixture of isomers)	3.12 µg/mL	0.39 µg/mL	0.39 µg/mL	0.78 µg/mL
COc1ccc(C2N[C@H](C(=O)O)CS2)cc1 (mixture of isomers)	25 µg/mL	12.5 µg/mL	> 50 µg/mL	> 50 µg/mL
CC1(C)S[C@@H]2[C@H](NC(=O)Cc3ccccc3)C(=O)N2[C@H]1C(=O)O [PENICILLIN G]	1.56 µg/mL (≈ 4.67 µM)	1.56 µg/mL (≈ 4.67 µM)	6.25 µg/mL (≈ 18.7 µM)	6.25 µg/mL (≈ 18.7 µM)
CC(C)(C)OC(=O)N1C(c2cc(F)ccc2O)SC[C@H]1C(=O)O (mixture of isomers)	0.39 µg/mL	0.39 µg/mL	0.195 µg/mL	0.78 µg/mL
NC[C@H]1O[C@H](O[C@H]2[C@H](O)[C@@H](O[C@H]3O[C@H](CO)[C@@H](O)[C@H](N)[C@H]3O)[C@H](N)C[C@@H]2N)[C@H](N)[C@@H](O)[C@@H]1O [BEKANAMYCIN]	1.56 µg/mL (≈ 3.23 µM)	0.39 µg/mL (≈ 0.807 µM)	3.12 µg/mL (≈ 6.46 µM)	3.12 µg/mL (≈ 6.46 µM)
